Assay [1] has as its target T1, 11-beta-hydroxysteroid dehydrogenase 1 (Homo sapiens, UniProt P28845). Description: Inhibition of human recombinant 11beta-HSD1 expressed in HEK293 cell lysate assessed as conversion of radiolabeled estrone to estradiol. In kind it is cell-free.
Target sequence in this assay (P28845 whole entry): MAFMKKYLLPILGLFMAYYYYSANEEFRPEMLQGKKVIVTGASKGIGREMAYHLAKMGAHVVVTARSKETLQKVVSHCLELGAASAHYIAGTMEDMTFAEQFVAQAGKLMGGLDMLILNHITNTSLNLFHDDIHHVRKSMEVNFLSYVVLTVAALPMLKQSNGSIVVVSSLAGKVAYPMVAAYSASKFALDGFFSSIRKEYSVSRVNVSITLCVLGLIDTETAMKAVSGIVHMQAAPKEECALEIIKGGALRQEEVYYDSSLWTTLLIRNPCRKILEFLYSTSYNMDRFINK
In assay [2] the target is T2, Aldo-keto reductase family 1 member C3 (Homo sapiens) (UniProt P42330).
T2 sequence (whole entry): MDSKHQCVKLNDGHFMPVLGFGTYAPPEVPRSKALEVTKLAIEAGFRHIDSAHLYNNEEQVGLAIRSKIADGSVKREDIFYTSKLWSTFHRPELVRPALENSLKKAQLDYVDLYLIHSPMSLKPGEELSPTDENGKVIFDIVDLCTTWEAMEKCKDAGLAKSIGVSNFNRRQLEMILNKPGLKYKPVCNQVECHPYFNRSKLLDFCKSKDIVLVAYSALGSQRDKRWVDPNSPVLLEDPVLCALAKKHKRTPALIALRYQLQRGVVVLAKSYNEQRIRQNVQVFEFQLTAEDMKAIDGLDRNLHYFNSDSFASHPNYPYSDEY
In words: Inhibition of human recombinant 17beta-HSD5 expressed in intact HEK293 cells assessed as conversion of androstenedione to testosterone at 20 uM after 24 hrs. In kind it is cell-based. The arrangement: scale not given: the % may be the effect or the level left. The essentials: (§1)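 17β-HSD3 or 17β-HSD5 was transiently expressed in HEK-293 cells. Conversion of androstenedione to testosterone was measured in intact cells without added cofactor. Compounds were tested at 20 µM, with final DMSO ≤0.1%. Values are mean ± SD from three independent experiments.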

Assay [3] has as its target T3, 17-beta-hydroxysteroid dehydrogenase type 1 (Homo sapiens) (UniProt P14061).
T3 sequence (whole entry): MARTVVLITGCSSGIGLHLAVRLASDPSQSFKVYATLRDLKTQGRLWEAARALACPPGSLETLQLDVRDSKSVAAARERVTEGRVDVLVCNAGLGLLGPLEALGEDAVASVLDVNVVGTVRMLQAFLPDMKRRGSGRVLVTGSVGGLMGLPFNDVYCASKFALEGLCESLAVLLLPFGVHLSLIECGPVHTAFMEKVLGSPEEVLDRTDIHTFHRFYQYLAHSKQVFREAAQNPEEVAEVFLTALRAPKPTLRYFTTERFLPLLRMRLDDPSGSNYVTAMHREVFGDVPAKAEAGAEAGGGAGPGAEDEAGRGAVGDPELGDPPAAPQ
In words: Inhibition of human recombinant 17beta-HSD1 expressed in HEK293 cell lysate assessed as conversion of radiolabeled estrone to estradiol at 20 uM. Format: cell-free. Details: scale not given: the % may be the effect or the level left. Put shortly:
(§2)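 HEK-293 cells transiently transfected with human 17β-HSD1 by calcium phosphate were harvested 48 h later, and the pellets were frozen at -70 °C. Pellets were resuspended in 50 mM potassium phosphate, 20% glycerol and 1 mM EDTA. Conversion of 200 nM radiolabeled estrone to estradiol was measured immediately with 500 µM NADPH. […] DMSO was ≤0.1%. Values are mean ± SD from three independent experiments.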

Assay [4] addresses T1, 11-beta-hydroxysteroid dehydrogenase 1. In words: Inhibition of human recombinant 11beta-HSD1 expressed in HEK293 cell lysate assessed as conversion of radiolabeled estrone to estradiol at 20 uM. Format: cell-free. The arrangement: scale not given: the % may be the effect or the level left.
Target sequence in this assay (P28845 whole entry, looked up): as the sequence (P28845 whole entry) above
The target in assay [5] is T4, 17-beta-hydroxysteroid dehydrogenase type 3 (Homo sapiens) (UniProt P37058).
T4 sequence (whole entry): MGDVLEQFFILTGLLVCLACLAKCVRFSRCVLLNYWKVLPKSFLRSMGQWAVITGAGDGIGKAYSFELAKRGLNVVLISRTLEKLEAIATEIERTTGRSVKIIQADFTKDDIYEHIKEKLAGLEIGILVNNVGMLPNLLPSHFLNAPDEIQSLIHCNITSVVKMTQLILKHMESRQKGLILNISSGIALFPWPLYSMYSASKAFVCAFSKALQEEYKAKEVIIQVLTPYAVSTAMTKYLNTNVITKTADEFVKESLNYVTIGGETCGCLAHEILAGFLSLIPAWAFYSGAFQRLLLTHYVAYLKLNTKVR
Description: Inhibition of human recombinant 17beta-HSD3 expressed in intact HEK293 cells assessed as conversion of androstenedione to testosterone at 20 uM. In kind it is cell-based. Details: scale not given: the % may be the effect or the level left. The essentials: as §1

In assay [6] the target is T5, 17-beta-hydroxysteroid dehydrogenase type 2 (Homo sapiens) (UniProt P37059).
T5 sequence (whole entry): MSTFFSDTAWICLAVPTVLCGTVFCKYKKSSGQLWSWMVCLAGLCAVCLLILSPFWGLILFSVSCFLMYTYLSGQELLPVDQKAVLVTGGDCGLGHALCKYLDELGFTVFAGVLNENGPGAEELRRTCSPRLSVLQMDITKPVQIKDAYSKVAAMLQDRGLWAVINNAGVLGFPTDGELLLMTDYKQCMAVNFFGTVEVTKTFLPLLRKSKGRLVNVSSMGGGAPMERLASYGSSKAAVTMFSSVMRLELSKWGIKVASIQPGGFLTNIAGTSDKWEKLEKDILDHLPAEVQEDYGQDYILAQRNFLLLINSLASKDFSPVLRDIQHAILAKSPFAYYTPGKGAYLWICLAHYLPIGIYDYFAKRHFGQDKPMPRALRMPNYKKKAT
In words: Inhibition of human recombinant 17beta-HSD2 expressed in HEK293 cell lysate assessed as conversion of radiolabeled estrone to estradiol at 20 uM. In kind it is cell-free. The arrangement: scale not given: the % may be the effect or the level left.

Assay [7] addresses T6, 17-beta-hydroxysteroid dehydrogenase type 1 (Homo sapiens, UniProt P14061).
T6 sequence (P14061 whole entry): T3 sequence (whole entry)
In words: Inhibition of human recombinant 17beta-HSD1 expressed in HEK293 cell lysate assessed as conversion of radiolabeled estrone to estradiol. In kind it is cell-free. Put shortly:
as §2

Activity calls are given as the source filed them. The rule behind the calls is not given here. Where only a bound is given, the exact number is not on record here.

Usually IC50 stands for the concentration that inhibits the measured activity by half. On to `C[C@]12CC[C@@H]3c4ccc(OC5CCCCO5)cc4CC[C@H]3[C@@H]1CC[C@@H]2O` (stereo partly specified), for which the IC50 in assay [1] was 20 µM. For the same molecule, the result in assay [2] was inactive. For the same molecule, the Activity was determined as 74% in assay [3], 365% in assay [4], 57% in assay [5] and 90% in assay [6].

With `CCOc1cc(CNC2C(C)=NN=C2S)cc(Br)c1OCC(=O)NC1CCCCC1` (stereo unspecified), the IC50 in assay [1] came to 6.2 µM. In addition, in assay [2], the result was inactive. The Activity in assay [3] was found to be 70%; in assay [4], 16%; in assay [5], 19%; in assay [6], 105%.

Consider `Cc1ccc(S(=O)(=O)N/N=C2\C=C[C@H]3[C@@H]4CC=C5C[C@@H](O)CC[C@]5(C)[C@H]4CC[C@]23C)cc1`, for which the IC50 was 3.8 µM in assay [1] and 47 µM in assay [7]. Besides, the Activity in assay [2] was 45%; in assay [3], 63%; in assay [4], 9%; in assay [5], 69%; in assay [6], 97%.

Regarding `CCOc1cc(/C=N/NC(N)=O)c(Br)c(Br)c1OCC(=O)Nc1ccc(C)cc1`, the IC50 in assay [1] was above 50 µM; in assay [7], 5.7 µM. Also, the result in assay [2] was inactive. For the same molecule, the Activity was 16% in assay [3], 70% in assay [4], 96% in assay [5] and 76% in assay [6].
